Rows were chosen to be rich in hits. Some 3.9% of all compounds tested hit in one or more screens of this group.
TAAR1 agonist: agonists of human TAAR1; Q96RJ0; CHO RD-HGA16 TAAR1, Fluo-8 calcium fluorescence; vehicle wells 0%, saturating PEA agonist 100%; activation, % at 3 µM; actives 0.99% (n = 360,000);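 active means activation above the mean activation of all test compounds in the run plus 3 SD, cut at about 38% in these data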
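Assay system – CHO-derived RD-HGA16 cells with stable Gα16 and human TAAR1 · Compound dosing – one-point dosing at 3 µM (nominal) · Incubation – 17-24 h seeding, 75 min 37 °C dye, 30 min RT · Measured by – kinetic Fluo-8 calcium fluorescence · Control set – DMSO vehicle as 0%, PEA at EC100 as 100% · Repeats – single well for each compound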
TMEM16A act: mouse TMEM16A channel activation, primary screen; HEK293 TMEM16A/YFP-H148Q/I152L, iodide quench fluorescence; stronger effect = lower value; actives 0.3% (n = 340,000); B-score at 10 µM; Q8BHY3;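 active means fluorescence-ratio B-score plate-corrected deviation score at least 3 library SD below zero, with starting fluorescence score within 5 deviations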;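 further: channel opened by trigger with iodide after compound preincubation; score built on the fluorescence ratio of max minus min over baseline; more negative score means more quench and so TMEM16A activation or potentiation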
Target sequence (Q8BHY3 whole entry, looked up): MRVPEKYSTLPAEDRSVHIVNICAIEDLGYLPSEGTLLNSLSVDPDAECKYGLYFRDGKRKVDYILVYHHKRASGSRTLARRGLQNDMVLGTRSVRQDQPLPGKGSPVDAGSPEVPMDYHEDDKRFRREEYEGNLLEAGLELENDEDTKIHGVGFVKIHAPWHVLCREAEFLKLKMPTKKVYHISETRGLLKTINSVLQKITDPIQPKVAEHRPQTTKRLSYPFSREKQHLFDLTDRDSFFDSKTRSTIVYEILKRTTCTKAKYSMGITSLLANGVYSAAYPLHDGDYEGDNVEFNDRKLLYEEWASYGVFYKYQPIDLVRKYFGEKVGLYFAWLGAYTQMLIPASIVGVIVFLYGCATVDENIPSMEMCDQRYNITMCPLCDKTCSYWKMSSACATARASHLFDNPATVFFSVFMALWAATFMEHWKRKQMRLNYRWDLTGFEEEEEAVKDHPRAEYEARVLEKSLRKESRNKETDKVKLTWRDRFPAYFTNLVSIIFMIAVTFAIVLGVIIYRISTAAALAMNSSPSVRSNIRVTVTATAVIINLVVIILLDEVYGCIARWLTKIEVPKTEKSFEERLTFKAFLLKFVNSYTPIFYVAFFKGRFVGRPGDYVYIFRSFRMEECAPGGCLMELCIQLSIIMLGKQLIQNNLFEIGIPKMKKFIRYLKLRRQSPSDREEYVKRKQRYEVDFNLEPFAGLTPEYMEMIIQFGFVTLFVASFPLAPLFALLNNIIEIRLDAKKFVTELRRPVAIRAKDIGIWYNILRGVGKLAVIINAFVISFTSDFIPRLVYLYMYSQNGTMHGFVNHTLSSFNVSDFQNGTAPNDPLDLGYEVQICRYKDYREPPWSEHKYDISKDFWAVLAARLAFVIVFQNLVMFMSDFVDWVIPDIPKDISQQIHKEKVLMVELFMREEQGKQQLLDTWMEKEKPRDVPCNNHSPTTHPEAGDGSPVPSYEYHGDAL
TAAR1 antagonist: human TAAR1 antagonism | actives 1.5% (n = 360,000) | AID 624466 | CHO RD-HGA16 TAAR1, Fluo-8 calcium fluorescence, antagonist | inhibition, % at 3 µM;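 active means inhibition above a per-plate cutoff, the mean inhibition of test compounds on that plate plus 3 SD, cut at about 49% in these data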
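Assay system: CHO-derived RD-HGA16 cells stably expressing human TAAR1 plus Gα16. Timing: 140 s kinetic read after compound, 140 s after agonist. Technique: kinetic Fluo-8 calcium fluorescence measurement. Measure: % inhibition of agonist calcium response.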
CRFBP-R2 block: blocks CRF-induced signaling of the CRF-BP/CRF-R2 complex; inhibition, % at 11.8 µM; actives 0.59% (n = 350,000); HEK293 CRF-R2/CRF-BP, CRF-induced calcium fluorescence;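 active means inhibition of the ligand-induced calcium signal above about 50% at the single tested concentration, limit read from the data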
CRFBP-R2 agonist: CRF-BP/CRF-R2 complex agonism | HEK293 CRF-R2/CRF-BP, calcium dye fluorescence (FLIPR); percent of saturating CRF peptide response | activation, % at 13.2 µM | actives 0.46% (n = 350,000);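 active means activation of at least 50%, plus an integration ratio under a set limit after plate pattern correction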
ANO1 block: blocks the mouse calcium-activated chloride channel TMEM16A | normalized B-score (activity score, 25-100; higher = stronger inhibition) at 10 µM | Q8BHY3 | actives 1.2% (n = 310,000) | HEK293 TMEM16A/YFP iodide influx fluorescence, ionomycin;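 active means ratio plate-corrected score three or more library SD toward inhibition, starting fluorescence score within five deviations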;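 further: score derived from kinetic fluorescence span divided by baseline fluorescence per well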
nonsel antag count: nonselective antagonist in TAAR1 antagonist counter-screen; shares compounds with TAAR1 antagonist; counterscreen cell line, calcium fluorescence, antagonist mode; actives 77% (n = 2,400); inhibition, % at 3 µM; AID 651780; in the data active means inhibition above about 22%;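 further: CHO-Ga16 host cells stimulated with ATP at an EC80 level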
TAAR1 antag conf: confirmation of human TAAR1 antagonists | inhibition, % at 3 µM | actives 40% (n = 2,400) | AID 651785 | shares compounds with TAAR1 antagonist | TAAR1-expressing cells, fluorescence antagonist read-out; in the data active means inhibition above about 49%;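 further: CHO-Ga16 host cells challenged with agonist PEA near its EC80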
Ga16 nonsel ag: nonselective Ga16 agonist in TAAR1 antagonist counter-screen. Ga16-expressing cells, calcium fluorescence, agonist counterscreen. AID 651953. shares compounds with TAAR1 antagonist. actives 18% (n = 2,400). activation, % at 3 µM; in the data active means activation above about 12%
TAAR1 ag counter: activates human TAAR1 in antagonist counter-screen; shares compounds with TAAR1 antagonist; hTAAR1 cell line, fluorescence activation, agonist mode; activation, % at 3 µM; actives 2% (n = 2,400); in the data active means activation above about 37%;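 further: CHO cells stably expressing TAAR1 with calcium dye readout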
Large screens that a line does not name were inactive (follow-up assays come after a bar, where shown).

O=C(O)c1cccc(NC(=O)c2cn(-c3ccccc3)nc2-c2cc3ccccc3o2)c1	TAAR1 antagonist 63.7 | nonsel antag count 38.7 | TAAR1 antag conf inactive | Ga16 nonsel ag inactive | TAAR1 ag counter inactive
COc1ccc(C(C2C(=O)CC(C)(C)CC2=O)C2C(=O)CC(C)(C)CC2=O)cc1	none
N#C/C(=C/c1ccc(F)cc1)S(=O)(=O)c1ccccc1	none
COc1ccc(CCN2C(=O)c3cccc4c(C(=O)N5CCCCC5)ccc(c34)C2=O)cc1OC	TAAR1 antagonist 61.3 | nonsel antag count 36.5 | TAAR1 antag conf 60.7 | Ga16 nonsel ag 12.4 | TAAR1 ag counter inactive
O=C(NCc1ccccn1)c1ccco1	none
COc1ccc(-c2cc(C(=O)NCC3CCCO3)c3cc(C(C)C)ccc3n2)cc1 (stereo unspecified)	none
Cc1cccc(NC(=O)Cn2nnc(-c3cccs3)n2)c1C	TAAR1 antagonist 66 | nonsel antag count inactive | TAAR1 antag conf inactive | Ga16 nonsel ag inactive | TAAR1 ag counter inactive
O=C(CS(=O)(=O)c1ccccc1)Nc1nccs1	none
Cc1ccccc1C(=O)N1CCN(c2ccc(NC(=O)c3ccc4c(c3)OCCO4)cc2)CC1	TAAR1 antagonist 76.5, ANO1 block 25 | nonsel antag count 43.4 | TAAR1 antag conf 56.2 | Ga16 nonsel ag 16.9 | TAAR1 ag counter inactive
C[C@H]1CN(C2CCCCC2)C(=O)[C@@H]1CC(=O)Nc1ccc(Br)cc1	none (no result: TMEM16A act, ANO1 block)
Cn1cc(CN2CCCC(C(=O)Nc3ccc(-c4cccc(F)c4)cc3)C2)cn1 (stereo unspecified)	none
CC(=O)Nc1ccc(NC2=C(Cl)C(=O)c3ccccc3C2=O)cc1	TAAR1 antagonist 65.0, CRFBP-R2 block active (no result: TMEM16A act, ANO1 block) | nonsel antag count 39.5 | TAAR1 antag conf inactive | Ga16 nonsel ag inactive | TAAR1 ag counter inactive
O=C(NCc1ccccc1)c1ccc(Br)cc1	none
Cc1c(N=C2N=C(NC(=O)c3cccs3)c3ccccc32)c(=O)n(-c2ccccc2)n1C	TAAR1 antagonist 58.9, CRFBP-R2 agonist 89.5 | nonsel antag count 41.9 | TAAR1 antag conf 49.2 | Ga16 nonsel ag 17.9 | TAAR1 ag counter inactive
Cc1cccc(NC(=O)c2cccc(N3C(=O)C4CCC(C)CC4C3=O)c2)c1C (stereo unspecified)	none
O=c1c2cc(O)c(O)cc2oc2cc(O)c(C3OC(CO)C(O)C(O)C3O)c(O)c12 (stereo unspecified)	none
Cc1ccc(CSCC(=O)Nc2cc(S(=O)(=O)N3CCOCC3)ccc2OCC(F)(F)F)cc1	TAAR1 antagonist 81.4 (no result: ANO1 block) | nonsel antag count inactive | TAAR1 antag conf 61.7 | Ga16 nonsel ag inactive | TAAR1 ag counter inactive
CC(C)C(=O)Nc1ccc(C(=O)Nc2ccc(S(=O)(=O)N3CCOCC3)cc2)cc1	none (no result: TAAR1 agonist, TAAR1 antagonist)
Cc1ccc(OCCCCN2CCCCC2)cc1	none
C=CC[C@H](CC(=O)N(CCO)Cc1ccccc1)C(=O)N[C@@H](COC(=O)[C@@H](CC=C)CC(=O)OC(C)(C)C)Cc1c[nH]c2ccccc12	TAAR1 antagonist 68.3 (no result: ANO1 block) | nonsel antag count 32.4 | TAAR1 antag conf inactive | Ga16 nonsel ag inactive | TAAR1 ag counter inactive
COc1cc2c(cc1NC(=O)COC(=O)Cn1cnc3ccccc31)oc1ccccc12	TAAR1 antagonist 49 (no result: ANO1 block) | nonsel antag count inactive | TAAR1 antag conf inactive | Ga16 nonsel ag inactive | TAAR1 ag counter inactive
COc1ccc(NC(=O)CN(C)C(=O)CCNC(=O)Nc2ccccc2)cc1	none (no result: ANO1 block)
COc1ccc(NS(=O)(=O)c2cc(NC(=O)c3cc(=O)c4ccccc4o3)ccc2OC)cc1	TAAR1 antagonist 64 | nonsel antag count 27 | TAAR1 antag conf 53 | Ga16 nonsel ag inactive | TAAR1 ag counter inactive
Cc1cc(C)n(-c2nc(Nc3ccccc3C(F)(F)F)nc(-n3nc(C)cc3C)n2)n1	TAAR1 antagonist 91.8 | nonsel antag count 42.5 | TAAR1 antag conf 70.2 | Ga16 nonsel ag 13.2 | TAAR1 ag counter inactive
CCN=C(NCC)SC1CC(=O)N(c2ccc(OC)cc2)C1=O (stereo unspecified)	TAAR1 antagonist 65 | nonsel antag count 30 | TAAR1 antag conf 55 | Ga16 nonsel ag 12 | TAAR1 ag counter inactive
Cc1ccc(C)c(N2CCN(C(=O)CCS(=O)(=O)c3ccc4c(c3)NC(=O)CO4)CC2)c1	TAAR1 antagonist 85 | nonsel antag count 43 | TAAR1 antag conf 57 | Ga16 nonsel ag 15 | TAAR1 ag counter inactive
COC(=O)c1ccc(COc2ccc(/C=C(\C#N)c3nc4ccccc4[nH]3)cc2OC)o1	TAAR1 antagonist 61 | nonsel antag count 32 | TAAR1 antag conf inactive | Ga16 nonsel ag inactive | TAAR1 ag counter inactive
OC(c1cccc(Cl)c1)c1nc(-c2cc3ccccc3o2)cs1 (stereo unspecified)	TAAR1 antagonist 61.0 (no result: TMEM16A act, CRFBP-R2 block, CRFBP-R2 agonist, ANO1 block) | nonsel antag count 36.4 | TAAR1 antag conf 49.4 | Ga16 nonsel ag inactive | TAAR1 ag counter inactive
COc1ccccc1-c1ccc([C@@H]2C[C@H]3[C@H](CON3C)CN2CC2CCCCC2)cc1	none (no result: TMEM16A act, CRFBP-R2 block, CRFBP-R2 agonist, ANO1 block)
CN(C)S(=O)(=O)N(CC(=O)Nc1ccc(S(=O)(=O)N2CCCC2)cc1)c1ccccc1	none
O=C(CCNC(=O)c1ccccc1)NNC(=O)c1ccc(F)cc1	none (no result: ANO1 block)
COc1ccc2cc(C(=O)C3CCCN(C(=O)CSc4nnc(C)o4)C3)ccc2c1 (stereo unspecified)	TAAR1 antagonist 103 | nonsel antag count inactive | TAAR1 antag conf inactive | Ga16 nonsel ag inactive | TAAR1 ag counter inactive
O=C(C1CCN(S(=O)(=O)c2cccc3cccnc23)CC1)N1CCn2c1nc1ccccc12	TAAR1 antagonist 60 | nonsel antag count 28 | TAAR1 antag conf inactive | Ga16 nonsel ag inactive | TAAR1 ag counter inactive
Cc1ccc(-c2cc(C(=O)Nc3cccnc3)c3ccccc3n2)o1	none
COc1ccc(/C=C/C(=O)Nc2ccc(C)c(S(=O)(=O)N3CCOCC3)c2)cc1	TAAR1 antagonist 65.3 (no result: ANO1 block) | nonsel antag count 31.1 | TAAR1 antag conf inactive | Ga16 nonsel ag 12.9 | TAAR1 ag counter inactive
O=C(COC(=O)c1ccc(O)cc1)Nc1cc(S(=O)(=O)N2CCCCCC2)ccc1Cl	TAAR1 antagonist 61.9 (no result: TMEM16A act, ANO1 block) | nonsel antag count 38.1 | TAAR1 antag conf 52.4 | Ga16 nonsel ag inactive | TAAR1 ag counter inactive
CC(=O)c1cccc(NC(=O)c2cccc(S(=O)(=O)N3CCOCC3)c2)c1	none
O=C(COc1ccccc1[N+](=O)[O-])Nc1ccc(N2CCN(C(=O)c3cccs3)CC2)cc1	TAAR1 antagonist 92.1 | nonsel antag count 49.7 | TAAR1 antag conf 70.5 | Ga16 nonsel ag 21.6 | TAAR1 ag counter inactive
